Active and inactive are the calls of the source. No cut-off for these calls is given here.
Key:
Gallus gallus [1] = test: Induction of bone calcium mobilization in vitamin-D-deficient chicken assessed per 100 ml of serum at 3 nmol, ip using 45Ca2+ and 40Ca2+ after 12 hrs; format: functional
Summary of the method: (§1)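 White Leghorn cockerels raised 4 weeks on a rachitogenic low-calcium diet without vitamin D, switched to a zero-calcium diet 3 days before assay. Analogue given intraperitoneally. Under light ether anesthesia, 5 μCi 45Ca2+ plus 4 mg 40Ca2+ carrier was put into the exposed duodenum. Birds were decapitated 30 min later and blood allowed to clot. Serum Ca2+ measured by atomic absorption on diluted serum, as mg/100 mL ± SEM.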

Gallus gallus [2] = test: Induction of bone calcium mobilization in vitamin-D-deficient chicken assessed per 100 ml of serum at 0.60 nmol, ip using 45Ca2+ and 40Ca2+ after 12 hrs; format: functional; summary of the method: as §1
Gallus gallus [3] = test: Induction of intestinal calcium absorption in vitamin-D-deficient chicken assessed per 0.2 ml of plasma at 0.60 nmol, ip using 45Ca2+ and 40Ca2+ after 12 hrs; format: functional
Summary of the method: (§2)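 Rachitic White Leghorn cockerels (4 weeks on a rachitogenic low-calcium diet without vitamin D, zero-calcium diet for the final 3 days) dosed intraperitoneally. Under light ether anesthesia, 5 μCi 45Ca2+ plus 4 mg 40Ca2+ carrier was placed in the duodenum. Birds were decapitated after 30 min. 45Ca radioactivity counted per 0.2 mL serum aliquot (cpm ± SEM). The enhancement ratio is relative to vitamin D-deficient controls.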

Gallus gallus [4] = test: Induction of intestinal calcium absorption in vitamin-D-deficient chicken assessed per 0.2 ml of plasma at 3 nmol, ip using 45Ca2+ and 40Ca2+ after 12 hrs; format: functional; summary of the method: as §2
Gallus gallus [5] = test: Induction of intestinal calcium absorption in vitamin-D-deficient chicken assessed per 0.2 ml of plasma at 0.60 nmol, ip using 45Ca2+ and 40Ca2+ after 12 hrs relative to control; format: functional; summary of the method: as §2
Gallus gallus [6] = test: Induction of intestinal calcium absorption in vitamin-D-deficient chicken assessed per 0.2 ml of plasma at 3 nmol, ip using 45Ca2+ and 40Ca2+ after 12 hrs relative to control; format: functional; summary of the method: as §2
Gallus gallus [7] = test: Induction of bone calcium mobilization in vitamin-D-deficient chicken assessed per 100 ml of serum at 163 nmol, ip using 45Ca2+ and 40Ca2+ after 5 to 36 hrs; format: functional, organism-based
Summary of the method: (§3)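 Rachitic chicks given a single 163-nmol intraperitoneal dose and sampled between 5 and 36 h afterward. ICA and BCM were read by the Hibberd–Norman procedure: duodenal 45Ca2+/40Ca2+ load, then serum collected 30 min later. ICA was taken as serum radioactivity and BCM as serum calcium by atomic absorption.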

Gallus gallus [8] = test: Induction of intestinal calcium absorption in vitamin-D-deficient chicken assessed per 0.2 ml of plasma at 163 nmol, ip using 45Ca2+ and 40Ca2+ after 5 to 36 hrs; format: functional, organism-based; summary of the method: as §3
Gallus gallus [9] = species on record: Gallus gallus; test: Displacement of [3H]-1-alpha,25-(OH)2-D3 from chicken intestinal cytosol chromatin receptor after 30 mins by scintillation counting relative to 1-alpha,25-(OH)2-D3
Summary of the method: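 Reconstituted chick intestinal cytosol–chromatin receptor system. Nonradioactive competitor plus tritiated 1α,25-(OH)2-D3 (2 × 10^-8 M, constant saturating) with chromatin (375 μg DNA) in cytosol, incubated 30 min at 25 °C. Chromatin reisolated by centrifugation, washed three times (0.5% Triton X-100, 0.01 M Tris-HCl pH 8.5), and bound tritium counted by liquid scintillation. Expressed as RCI, with 1α,25-(OH)2-D3 set at 100.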

Gallus gallus [10] = test: Induction of bone calcium mobilization in vitamin-D-deficient chicken assessed per 100 ml of serum at 3.3 nmol, ip using 45Ca2+ and 40Ca2+ after 24 hrs; format: functional; summary of the method: as §1
Gallus gallus [11] = test: Induction of intestinal calcium absorption in vitamin-D-deficient chicken assessed per 0.2 ml of plasma at 3.3 nmol, ip using 45Ca2+ and 40Ca2+ after 24 hrs; format: functional; summary of the method: as §2
Gallus gallus [12] = test: Induction of intestinal calcium absorption in vitamin-D-deficient chicken assessed per 0.2 ml of plasma at 3.3 nmol, ip using 45Ca2+ and 40Ca2+ after 24 hrs relative to control; format: functional; summary of the method: as §2
Gallus gallus [13] = test: Induction of bone calcium mobilization in vitamin-D-deficient chicken assessed per 100 ml of serum at 0.62 nmol, ip using 45Ca2+ and 40Ca2+ after 14 hrs; format: functional; summary of the method: as §1
Gallus gallus [14] = test: Induction of bone calcium mobilization in vitamin-D-deficient chicken assessed per 100 ml of serum at 3.1 nmol, ip using 45Ca2+ and 40Ca2+ after 14 hrs; format: functional; summary of the method: as §1
Gallus gallus [15] = test: Induction of bone calcium mobilization in vitamin-D-deficient chicken assessed per 100 ml of serum at 15.5 nmol, ip using 45Ca2+ and 40Ca2+ after 14 hrs; format: functional; summary of the method: as §1
Gallus gallus [16] = test: Induction of bone calcium mobilization in vitamin-D-deficient chicken assessed per 100 ml of serum at 62 nmol, ip using 45Ca2+ and 40Ca2+ after 14 hrs; format: functional; summary of the method: as §1
Gallus gallus [17] = test: Induction of bone calcium mobilization in vitamin-D-deficient chicken assessed per 100 ml of serum at 310 nmol, ip using 45Ca2+ and 40Ca2+ after 14 hrs; format: functional; summary of the method: as §1
Gallus gallus [18] = test: Induction of bone calcium mobilization in vitamin-D-deficient chicken assessed per 100 ml of serum at 62 nmol, ip using 45Ca2+ and 40Ca2+ after 18 hrs; format: functional; summary of the method: as §1
Gallus gallus [19] = test: Induction of bone calcium mobilization in vitamin-D-deficient chicken assessed per 100 ml of serum at 62 nmol, ip using 45Ca2+ and 40Ca2+ after 24 hrs; format: functional; summary of the method: as §1
Gallus gallus [20] = test: Induction of bone calcium mobilization in vitamin-D-deficient chicken assessed per 100 ml of serum at 62 nmol, ip using 45Ca2+ and 40Ca2+ after 36 hrs; format: functional; summary of the method: as §1
Gallus gallus [21] = test: Induction of intestinal calcium absorption in vitamin-D-deficient chicken assessed per 0.2 ml of plasma at 0.62 nmol, ip using 45Ca2+ and 40Ca2+ after 14 hrs; format: functional; summary of the method: as §2
Gallus gallus [22] = test: Induction of intestinal calcium absorption in vitamin-D-deficient chicken assessed per 0.2 ml of plasma at 3.1 nmol, ip using 45Ca2+ and 40Ca2+ after 14 hrs; format: functional; summary of the method: as §2
Gallus gallus [23] = test: Induction of intestinal calcium absorption in vitamin-D-deficient chicken assessed per 0.2 ml of plasma at 15.5 nmol, ip using 45Ca2+ and 40Ca2+ after 14 hrs; format: functional; summary of the method: as §2
Gallus gallus [24] = test: Induction of intestinal calcium absorption in vitamin-D-deficient chicken assessed per 0.2 ml of plasma at 62 nmol, ip using 45Ca2+ and 40Ca2+ after 14 hrs; format: functional; summary of the method: as §2
Gallus gallus [25] = test: Induction of intestinal calcium absorption in vitamin-D-deficient chicken assessed per 0.2 ml of plasma at 310 nmol, ip using 45Ca2+ and 40Ca2+ after 14 hrs; format: functional; summary of the method: as §2
Gallus gallus [26] = test: Induction of intestinal calcium absorption in vitamin-D-deficient chicken assessed per 0.2 ml of plasma at 62 nmol, ip using 45Ca2+ and 40Ca2+ after 18 hrs; format: functional; summary of the method: as §2
Gallus gallus [27] = test: Induction of intestinal calcium absorption in vitamin-D-deficient chicken assessed per 0.2 ml of plasma at 62 nmol, ip using 45Ca2+ and 40Ca2+ after 24 hrs; format: functional; summary of the method: as §2
Gallus gallus [28] = test: Induction of intestinal calcium absorption in vitamin-D-deficient chicken assessed per 0.2 ml of plasma at 62 nmol, ip using 45Ca2+ and 40Ca2+ after 36 hrs; format: functional; summary of the method: as §2
Gallus gallus [29] = test: Induction of intestinal calcium absorption in vitamin-D-deficient chicken assessed per 0.2 ml of plasma at 0.62 nmol, ip using 45Ca2+ and 40Ca2+ after 14 hrs relative to control; format: functional; summary of the method: as §2
Gallus gallus [30] = test: Induction of intestinal calcium absorption in vitamin-D-deficient chicken assessed per 0.2 ml of plasma at 3.1 nmol, ip using 45Ca2+ and 40Ca2+ after 14 hrs relative to control; format: functional; summary of the method: as §2
Gallus gallus [31] = test: Induction of intestinal calcium absorption in vitamin-D-deficient chicken assessed per 0.2 ml of plasma at 15.5 nmol, ip using 45Ca2+ and 40Ca2+ after 14 hrs relative to control; format: functional; summary of the method: as §2
Gallus gallus [32] = test: Induction of intestinal calcium absorption in vitamin-D-deficient chicken assessed per 0.2 ml of plasma at 62 nmol, ip using 45Ca2+ and 40Ca2+ after 14 hrs relative to control; format: functional; summary of the method: as §2
Gallus gallus [33] = test: Induction of intestinal calcium absorption in vitamin-D-deficient chicken assessed per 0.2 ml of plasma at 310 nmol, ip using 45Ca2+ and 40Ca2+ after 14 hrs relative to control; format: functional; summary of the method: as §2
Gallus gallus [34] = test: Induction of intestinal calcium absorption in vitamin-D-deficient chicken assessed per 0.2 ml of plasma at 62 nmol, ip using 45Ca2+ and 40Ca2+ after 18 hrs relative to control; format: functional; summary of the method: as §2
Gallus gallus [35] = test: Induction of intestinal calcium absorption in vitamin-D-deficient chicken assessed per 0.2 ml of plasma at 62 nmol, ip using 45Ca2+ and 40Ca2+ after 24 hrs relative to control; format: functional; summary of the method: as §2
Gallus gallus [36] = test: Induction of intestinal calcium absorption in vitamin-D-deficient chicken assessed per 0.2 ml of plasma at 62 nmol, ip using 45Ca2+ and 40Ca2+ after 36 hrs relative to control; format: functional; summary of the method: as §2

C=C1/C(=C\C=C2/CCC[C@]3(C)[C@@H]([C@H](C)CCCC(C)(C)O)CC[C@@H]23)C[C@@H](O)C[C@@H]1O [CALCITRIOL]
Activity (Gallus gallus [1]): 6.1 mg | Activity (Gallus gallus [2]): 6.6 mg | Activity (Gallus gallus [3]): 1630 cpm | Activity (Gallus gallus [4]): 1320 cpm | Ratio (Gallus gallus [5]): 3.1 | Ratio (Gallus gallus [6]): 2.5 | Activity (Gallus gallus [7]): Active | Activity (Gallus gallus [8]): Active

C=C1CC[C@H](O)C/C1=C/C=C1\CCC[C@]2(C)[C@@H]([C@H](C)CCCC(C)(C)O)CC[C@@H]12
Activity (Gallus gallus [7]): Active | Activity (Gallus gallus [8]): Active

C=C1CC[C@H](O)C/C1=C\C=C1/CCC[C@]2(C)[C@@H]([C@H](C)CCCCC(C)(C)O)CC[C@@H]12
RCI (Gallus gallus [9]): 0.066%

C=C1CC[C@H](O)C/C1=C\C=C1/CCC[C@]2(C)[C@@H]([C@H](C)CCC(C)(C)O)CC[C@@H]12
Activity (Gallus gallus [7]): inactive | Activity (Gallus gallus [8]): inactive | RCI (Gallus gallus [9]): 0.1%

C=C1CC[C@H](O)C/C1=C/C=C1\CCC[C@]2(C)[C@@H]([C@H](C)CCCC(C)C)CC[C@@H]12 [CHOLECALCIFEROL]
Activity (Gallus gallus [10]): 6.3 mg | Activity (Gallus gallus [11]): 2430 cpm | Ratio (Gallus gallus [12]): 4.6

C=C1/C(=C\C=C2/CCC[C@]3(C)[C@@H]([C@H](C)CCC(C)(C)O)CC[C@@H]23)C[C@@H](O)C[C@@H]1O
Activity (Gallus gallus [13]): 4.8 mg | Activity (Gallus gallus [14]): 4.4 mg | Activity (Gallus gallus [15]): 5.1 mg | Activity (Gallus gallus [16]): 5 mg | Activity (Gallus gallus [17]): 6.5 mg | Activity (Gallus gallus [18]): 5.6 mg | Activity (Gallus gallus [19]): 5.4 mg | Activity (Gallus gallus [20]): 4.3 mg | Activity (Gallus gallus [21]): 420 cpm | Activity (Gallus gallus [22]): 560 cpm | Activity (Gallus gallus [23]): 680 cpm | Activity (Gallus gallus [24]): 930 cpm | Activity (Gallus gallus [25]): 1530 cpm | Activity (Gallus gallus [26]): 1470 cpm | Activity (Gallus gallus [27]): 770 cpm | Activity (Gallus gallus [28]): 590 cpm | Ratio (Gallus gallus [29]): 0.8 | Ratio (Gallus gallus [30]): 1.1 | Ratio (Gallus gallus [31]): 1.3 | Ratio (Gallus gallus [32]): 1.8 | Ratio (Gallus gallus [33]): 2.9 | Ratio (Gallus gallus [34]): 2.8 | Ratio (Gallus gallus [35]): 1.5 | Ratio (Gallus gallus [36]): 1.1 | RCI (Gallus gallus [9]): 46%

C=C1CC[C@H](O)C/C1=C\C=C1/CCC[C@]2(C)[C@@H]([C@H](C)CCCC(C)(C)O)CC[C@@H]12
Activity (Gallus gallus [7]): Active | Activity (Gallus gallus [8]): Active | RCI (Gallus gallus [9]): 0.58%

— ChEMBL document CHEMBL3244249, “Studies on vitamin D (calciferol) and its analogues. 15. 24-Nor-1alpha,25-dihydroxyvitamin D3 and 24-nor-25-hydroxy-5,6-trans-vitamin D3” (1978)
